Bioassay records from PubChem BioAssay.
PGC1a acetyl inh: inhibitors of PGC1a acetylation signal, primary screen, cell-based, U2OS, AlphaScreen, inhibitor mode; AlphaScreen anti-acetyl-lysine; with virally co-expressed GCN5 acetyltransferase; inhibition, % at 15.6 µM; actives 0.17% (n = 350,000); AID 651687, 2012;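 active = every replicate shows inhibition of at least 40%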;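 note: 0% = neutral control wells and 100% = positive control wells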
FN deposit inh: inhibitors of fibronectin matrix deposition, primary screen, AH1F cells, Alexa488-fibronectin fluorescence, plate reader; AH1F fibroblasts, overnight; inhibition, % at 12.6 µM; actives 0.086% (n = 350,000); AID 743247, 2014;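 active = mean inhibition across replicates of 30% or more, regardless of how many single replicates reach that level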;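 note: positive control wells lacked labelled fibronectin entirely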
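Material: AH1F fibroblast monolayer depositing Alexa488-labelled fibronectin into matrix | Input: 10000 AH1F cells/well | Medium: DMEM plus 2% serum, read in PBS | Reagent: Alexa488-fibronectin, 24 nM final in well | Compound dosing: One dose per compound, pinned | Schedule: 1 h adhesion, overnight exposure | Measured by: Fluorescence at 485 nm excitation, 525 nm emission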
FGF22 binding-1: binders of human FGF22 protein, primary screen, FGF22 synaptogenesis inhibitor project, biophysical, thermal shift, single point. Fibroblast growth factor 22 (Homo sapiens), Q9HCT0. recombinant FGF22 thermal shift, SYPRO orange fluorescence; percent of sucrose octasulfate shift, DMSO zero. activity (Tm shift, normalised), % at 9.99 µM. actives 1.5% (n = 340,000). AID 651658, 2012;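 active = mean Tm shift, scaled 0 neutral to 100 positive control, at about 1.3% or above, every replicate too, limit read from the data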
Target sequence (Q9HCT0 whole entry, looked up): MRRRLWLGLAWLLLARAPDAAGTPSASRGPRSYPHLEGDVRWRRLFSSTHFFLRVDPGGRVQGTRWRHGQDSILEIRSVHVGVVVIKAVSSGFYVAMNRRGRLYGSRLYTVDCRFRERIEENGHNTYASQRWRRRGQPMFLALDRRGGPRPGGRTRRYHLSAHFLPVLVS
ERAP1 inh: human ERAP1 aminopeptidase inhibitors, primary screen, biochemical, single point, plate reader; Endoplasmic reticulum aminopeptidase 1 (Homo sapiens), Q9NZ08; recombinant ERAP1, Leu-AMC fluorescence, 60 min; inhibition, % at 10.7 µM; actives 0.15% (n = 340,000);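 active = mean replicate inhibition of at least 30%, or all replicates individually reaching that 30% level; inactive = mean below 30% and not every replicate reaching it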;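 note: 0% = neutral control wells and 100% = L-leucinethiol positive control wells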
SIRT5 inh: SIRT5 desuccinylase inhibitors, primary screen, biochemical, fluorescence imaging, single point, set 5 | NAD-dependent protein deacylase sirtuin-5, mitochondrial (Homo sapiens), Q9NXA8 | Purified SirT5, succinyl-peptide AMC, trypsin-coupled fluorescence | inhibition, % at 15 µM | actives 1.1% (n = 330,000) | AID 652115, 2013; in the data active = inhibition above about 15%
Target sequence (Q9NXA8 whole entry, looked up): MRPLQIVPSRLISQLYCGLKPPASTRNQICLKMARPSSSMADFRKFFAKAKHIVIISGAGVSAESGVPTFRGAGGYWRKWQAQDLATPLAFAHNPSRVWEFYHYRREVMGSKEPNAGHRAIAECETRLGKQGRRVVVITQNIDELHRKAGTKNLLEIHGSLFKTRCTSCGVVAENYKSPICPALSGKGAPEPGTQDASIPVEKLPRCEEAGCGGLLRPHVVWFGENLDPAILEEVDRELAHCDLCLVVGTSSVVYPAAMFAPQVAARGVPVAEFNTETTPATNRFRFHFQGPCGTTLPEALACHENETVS
FGF22 binding-2: binders of human FGF22 protein, dose response, FGF22 synaptogenesis inhibitor project, biophysical, thermal shift, cherry-pick retest | shares compounds with FGF22 binding-1 | recombinant FGF22 thermal shift, SYPRO orange fluorescence | thermal shift activity, °C (ΔTm) at 38 µM | actives 2% (n = 1,000) | AID 720646, 2013;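 active = fitted rise in melting shift crosses a set limit at or below the top valid dose tested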
SYPRO no-protein: compound-only thermal shift signal without protein, dose response, artefact control for FGF22 binder project, biochemical, cherry-picked samples, RT-PCR instrument. shares compounds with FGF22 binding-1. compound-only SYPRO orange thermal shift counter-screen, no protein. AC50, µM (titrated, usually from 38 µM). actives 2% (n = 1,000). AID 743019, 2013;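 active = rising signal whose fitted curve reaches the 0.54 level within the top valid dose, showing a melting point, actives reach about 13 µM in these data; inactive = the rest, including activity in the opposite direction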; note: value is where the raw curve crosses a fixed level and not half-maximal
* hit, by the source's call; i = inactive; nt = no result given; [ ] = remark or other dose. Most compounds without a hit are left out; they make up all but 2.2% or so of the library.

SMILES | PGC1a acetyl inh | FN deposit inh | FGF22 binding-1 | ERAP1 inh | SIRT5 inh | FGF22 binding-2 | SYPRO no-protein
C[C@@H]1CN([C@@H](C)CO)C(=O)Cc2cc(NC(=O)Nc3ccc(F)cc3)ccc2O[C@@H]1CN(C)C(=O)Nc1cccc2ccccc12 | -2.4 | nt | 0.6 | 2.9 | 1.5 | nt | nt
CCCCN(CC)Cc1ccc(CNC(=O)Nc2ccc(OCC)cc2)o1 | -15.4 | nt | 0.2 | 1.5 | 1.1 | nt | nt
Cc1ccc(S(=O)(=O)N[C@H]2C=C[C@@H](CC(=O)NCc3ccc(Cl)c(Cl)c3)O[C@H]2CO)cc1 | -1.1 | 0.9 | 1.3* | 0.6 | -2.2 | 0.124 | i
O=C(C[C@@H]1CC[C@H]2[C@@H](COC[C@@H](O)CN2C(=O)c2ccc(F)cc2)O1)NCc1cccc(F)c1 | 6.9 | -11.8 | 1.5* | 0.1 | -2.5 | 0.035 | i
CC(C)C#Cc1cnc2c(c1)C(=O)N([C@@H](C)CO)C[C@H](C)[C@@H](CN(C)C(=O)c1ccccc1)O2 | -7.1 | nt | -0.1 | -3.5 | 1.0 | nt | nt
O=C(C[C@@H]1C[C@H]2c3cc(NC(=O)C4CCC4)ccc3O[C@H]2[C@@H](CO)O1)NCc1cc(F)ccc1F | 2.4 | 10.8 | 28.1* | 1.2 | 7.3 | -0.028[42 µM] | i
Cc1ccc(S(=O)(=O)Nc2ccc3c(c2)C(=O)N([C@@H](C)CO)C[C@H](C)[C@H](CN(C)C(=O)NC(C)C)OCCCC[C@H](C)O3)cc1 | -2.4 | 2.9 | 0.7 | -2.4 | 5.9 | nt | nt
Cc1nc(NC(=O)/C=C/c2ccco2)sc1C | nt | 6.1 | 0.5 | 1.1 | -2.5 | nt | nt
CC1(C)CCC(=NNC(N)=S)CC1 | 5.1 | -8.7 | 0.3 | 0.5 | nt | nt | nt
O=C(C1CCOCC1)N1C[C@@H]2N[C@H](C1)C2c1ccc(-c2ccccc2F)cc1 (stereo not given in full) | -6.0 | 8.0 | 0.1 | nt | nt | nt | nt
CCCNC(=O)N1CCC2(CC1)CN(C(=O)NC1CCCC1)[C@H](CO)c1[nH]c3cc(OC)ccc3c12 | -0.2 | nt | -0.2 | 0.5 | 5.3 | nt | nt
Cc1ccc(S(=O)(=O)N(C)c2ccc(OC(=O)COc3ccccc3)cc2)cc1 | nt | 7.0 | 15.4* | -0.9 | -3.3 | 0.1 | i
CC(C)(C)S(=O)(=O)/C(C#N)=N/Nc1ccc(Cl)cc1 | 6.6 | 4.1 | 1.7* | 6.1 | 0.6 | 0.023 | i
Cc1[nH]c2ccccc2c1N=Nc1cc(C(=O)O)cc(C(=O)O)c1 | -1.6 | -3.0 | 1.5* | 12.1 | 14.6 | 0.056 | i
CC(=O)c1cc(N2CCC(C(=O)O)CC2)ccc1[N+](=O)[O-] | 8.0 | -5.4 | 42.1 | 5.3 | 4.9 | nt | nt
Cc1ccc(/C=C2/C(=N)N3N=C(CC(=O)N4CCCC4)SC3=NC2=O)o1 | 7.1 | 2.8 | -0.2 | 5.9 | 6.4 | nt | nt
COc1ccccc1NC(=O)N[C@@H]1CC[C@@H](CCn2cc(-c3ccccc3OC)nn2)O[C@@H]1CO | -8.2 | 13.7 | 1.7* | 1.1 | 4.5 | 0.038 | i
Cc1noc(C)c1S(=O)(=O)Nc1ccc2c(c1)CC(=O)N([C@H](C)CO)C[C@@H](C)[C@H](CN(C)S(C)(=O)=O)O2 | 5.2 | -17.0 | 1.3* | nt | nt | -0.038 | i
O=[N+]([O-])c1ccc(CSc2nnc(Cc3ccccc3)o2)cc1 | 7.7 | 0.5 | 1.4* | nt | -2.8 | 0.023 | i
CC(=O)N1[C@H](CO)[C@H](c2ccccc2)[C@H]1CN(C(=O)c1cccc(F)c1)C(C)C | 7.8 | -9.4 | 1.7* | 2.6 | 2.4 | 0.123 | i
COc1ccccc1NC(=O)CSc1nnnn1C | 5.8 | nt | nt | nt | nt | nt | nt
CN1CCN(C(=S)Nc2cc(S(=O)(=O)N3CCOCC3)ccc2Cl)CC1 | 5.6 | 8.2 | 0.0 | 2.3 | 1.7 | nt | nt
